Results as given in article PMC2754042 (Journal of medicinal chemistry, 2008).
Structures can show the parent of a compound that is named as a salt. Where a SMILES comes first, the peptide text is derived from it. The star is where a group is joined. Cbz = O=C(OCc1ccccc1)*

Tests used:
Renal cancer cell lines = assay: NCI sixty cell panel, renal subpanel; format: cell-based; details: Homo sapiens, read-out: pTGI Renal
[1] = test system: sixty human tumor cell lines; assay: NCI sixty cell panel, mean of full panel; format: cell-based; details: for GI50: read-out: pGI50 MG-MID (converted); for CC50: read-out: pLC50 MG-MID (converted); for IC (TGI): read-out: pTGI MG-MID
Breast cancer cell lines = assay: NCI sixty cell panel, breast subpanel; format: cell-based; details: Homo sapiens, read-out: pTGI Breast
[2] = test system: panel of 36 human tumor cell lines; assay: Oncotest 36 cell line assay; format: cell-based; details: four days exposure
How it was run: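 Panel of 36 lines: 24 derived from patient tumor xenografts passaged subcutaneously in nude mice, 12 commercial. Grown at 37°C, 5% CO2, in RPMI 1640 with 10% fetal calf serum and 0.1 mg/ml gentamicin. Test compound added one day after plating, at 5 concentrations, for four days. DNA content read by propidium iodide fluorescence. Three independent experiments, each in triplicate; IC70 values.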

C-erbB2 = assay: Stability of C-erbB2 and β-actin in MCF-7 cells; format: cell-based, human; details: Western blot
How it was run: (§1)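 MCF7 cells (1×10^6) seeded in six-well plates and grown overnight. Cycloheximide (100 µmol/L) given alone, with MG-132 (10 µmol/L), or with test compound for 8 and 16 h in total. Lysates Western blotted with polyclonal anti-BCA2 (1:800), monoclonal anti-β-actin (1:5000) and monoclonal anti-C-erbB2 (1:2000). Band mean grey value and integrated density expressed relative to control sample; protein levels normalised to β-actin.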

Melanoma cell lines = assay: NCI sixty cell panel, melanoma subpanel; format: cell-based; details: Homo sapiens, read-out: pTGI Melanoma
Colon cancer cell lines = assay: NCI sixty cell panel, colon subpanel; format: cell-based; details: Homo sapiens, read-out: pTGI Colon
HL60 and HL60 ρ^0 cells = assay: 2-day MTT cell proliferation assay in HL60 and HL60ρ0 cells; format: cell-based; details: Homo sapiens, HL-60, 48 h, read-out: IC50 for cell proliferation
How it was run: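 Cells exposed to test compound for 48 h, then MTT reduction read as a measure of proliferation. IC50 for cell proliferation derived from the readings.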

[3] = test system: Ovarian cancer cell lines; assay: NCI sixty cell panel, ovarian subpanel; format: cell-based; details: Homo sapiens, read-out: pTGI Ovarian
[4] = test system: PMET, B1647, HEL and M07e; assay: PMET inhibition in human leukemic cell lines B1647, HEL and M07e; format: cell-based; details: read-out: PMET inhibition IC50
How it was run: (§2)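 Plasma membrane electron transport assay: leukemic cells (10^5 per well in 0.1 ml) pretreated 30 min with test compound in DMSO (<0.1% final). WST-1 and mPMS then added (final 500 µM and 20 µM). WST-1 reduction followed in real time at 450 nm and expressed as % of control.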

[5] = test system: leukemia cell lines HL-60, K562, MOLT-4, CCRF-CEM, RPMI-8226, SR; assay: Hollow fiber assay; format: in vivo, human; details: panel of six leukemia cell lines
HL-60-TB leukemia = assay: Human tumor xenograft in nude mice; format: in vivo; details: HL-60-TB leukemia xenograft in nude mice
[6] = test system: plasma membrane electron transport (PMET), HL60 and HL60ρ^0 cells; assay: PMET inhibition; format: cell-based, human; details: at 200 µM, 30 min pretreatment
How it was run: as §2

Leukemia cell lines = assay: NCI sixty cell panel, leukemia subpanel; format: cell-based; details: Homo sapiens; for IC (TGI): read-out: pTGI Leukemia
[7] = test system: Prostate cancer cell lines; assay: cells; format: cell-based; details: Homo sapiens, read-out: pTGI Prostate
BCA2 = assay: Analysis of BCA2 protein stability in MCF7 cells; format: cell-based, human; details: MCF-7 cells, in the presence of cycloheximide (CHX), 16 h
How it was run: as §1

CNS cancer cell lines = assay: cells; format: cell-based; details: Homo sapiens, read-out: pTGI CNS
NSCLC cell lines = assay: NCI sixty cell panel, NSCLC subpanel; format: cell-based; details: Homo sapiens, read-out: pTGI NSCLC

Structure (SMILES) | GI50 [1] [µM] | CC50 [1] [µM] | IC (TGI) [1] [µM] | further results
O=C1Nc2ccccc2/C1=C\c1cccc(/C=C2/C(=O)Nc3ccccc32)n1 [Compound 3a] | 0.457 | 14.1 | – | IC (TGI) (Renal cancer cell lines): 1.62 µM; IC (TGI) (Breast cancer cell lines): 2 µM
O=C1Nc2cccc(Cl)c2/C1=C\c1cccc(/C=C2/C(=O)Nc3cccc(Cl)c32)n1 [Compound 3b] | 0.457 | – | – | mean IC70 [2]: 0.35 mg/L; effects on β-actin or the oncogenic receptor C-erbB2 (C-erbB2): No effects; IC (TGI) (Melanoma cell lines): 3.16 µM; IC (TGI) (Colon cancer cell lines): 5.01 µM; IC50 (HL60 and HL60 ρ^0 cells): 3 to 8 µM; IC (TGI) [3]: 2.82 µM; IC50 [4]: 15 to 30 µM
O=C1Nc2ccc(Cl)cc2/C1=C\c1cccc(/C=C2/C(=O)Nc3ccc(Cl)cc32)n1 [Compound 3c] | 1.07 | 16.2 | 3.39 | IC50 (HL60 and HL60 ρ^0 cells): 3 to 8 µM
COc1ccc2c(c1)/C(=C\c1cccc(/C=C3/C(=O)Nc4ccc(OC)cc43)n1)C(=O)N2 [Compound 3d] | 1.2 | 39.8 | 7.08 | mean IC70 [2]: 0.56 mg/L; hollow fiber assay combined i.p. + s.c. score [5]: 22; IC (TGI) (Melanoma cell lines): 3.98 µM; IC50 [4]: 30 to 45 µM; distal site antitumor activity in xenograft (HL-60-TB leukemia): did not show significant activity
O=C1Nc2ccc(O)cc2/C1=C\c1cccc(/C=C2/C(=O)Nc3ccc(O)cc32)n1 [Compound 3e] | 39.8 | 97.7 | 87.1 | IC50 [4]: 40 to 50 µM
O=C(O)CCC(=O)c1ccc2c(c1)/C(=C\c1cccc(/C=C3/C(=O)Nc4ccc(C(=O)CCC(=O)O)cc43)n1)C(=O)N2 [Compound 3f] | 75.9 | – | 95.5 | –
CN(C)c1ccc2c(c1)/C(=C\c1cccc(/C=C3/C(=O)Nc4ccc(N(C)C)cc43)n1)C(=O)N2 [Compound 3g] | 5.37 | 91.2 | 40.7 | IC (TGI) (Renal cancer cell lines): 50.1 µM; PMET inhibition [6]: inactive
O=C1Nc2ccc(F)cc2/C1=C\c1cccc(/C=C2/C(=O)Nc3ccc(F)cc32)n1 [Compound 3h] | 3.24 | 60.3 | 11.7 | IC (TGI) [3]: 25.1 µM
O=C1Nc2ccc(C(=O)O)cc2/C1=C\c1cccc(/C=C2/C(=O)Nc3ccc(C(=O)O)cc32)n1 [Compound 3i] | – | 89.1 | 83.2 | PMET inhibition [6]: inactive
O=C1Nc2ccc(Br)cc2/C1=C\c1cccc(/C=C2/C(=O)Nc3ccc(Br)cc32)n1 [Compound 3j] | 8.32 | 56.2 | – | IC (TGI) [3]: 25.7 µM
O=C1Nc2ccc(S(=O)(=O)O)cc2/C1=C\c1cccc(/C=C2/C(=O)Nc3ccc(S(=O)(=O)O)cc32)n1 [Compound 3k] | 97.7 | – | – | –
O=C1Nc2cc(Cl)ccc2/C1=C\c1cccc(/C=C2/C(=O)Nc3cc(Cl)ccc32)n1 [Compound 3l] | 2.04 | 39.8 | 8.71 | –
Cc1cc2c(cc1O)/C(=C\c1cccc(/C=C3/C(=O)Nc4cc(C)c(O)cc43)n1)C(=O)N2 [Compound 3m] | 69.2 | – | 97.7 | –
COc1cc2c(cc1C)NC(=O)/C2=C/c1cccc(/C=C2/C(=O)Nc3cc(C)c(OC)cc32)n1 [Compound 3n] | 51.3 | – | 95.5 | –
CN1C(=O)/C(=C/c2cccc(/C=C3/C(=O)N(C)c4ccccc43)n2)c2ccccc21 [Compound 3o] | 8.13 | 49 | 26.9 | PMET inhibition [6]: inactive; IC (TGI) (Leukemia cell lines): 15.8 µM; IC (TGI) [7]: 39.8 µM
COc1ccc2c(c1)/C(=C\c1cccc(/C=C3/C(=O)N(C)c4ccc(OC)cc43)n1)C(=O)N2C [Compound 3p] | 1.74 | 43.7 | 12.3 | IC (TGI) [3]: 31.6 µM; GI50 (Leukemia cell lines; read-out: pGI50 Leukemia (converted)): 1.17 µM; IC (TGI) (Breast cancer cell lines): 20 µM
O=C1Nc2ccccc2/C1=c1/[nH]c(=O)/c(=C2/C(=O)Nc3ccccc32)[nH]c1=O [Compound 7a] | 89.1 | – | – | –
CC(=O)n1c(=O)/c(=C/c2c[nH]c3ccccc23)n(C(C)=O)c(=O)/c1=C/c1c[nH]c2ccccc12 [Compound 8a] | 74.1 | – | 91.2 | IC (TGI) (Renal cancer cell lines): 50.1 µM; PMET inhibition [6]: inactive
O=c1[nH]/c(=C\c2c[nH]c3ccccc23)c(=O)[nH]/c1=C\c1c[nH]c2ccccc12 [Compound 9a] | 81.3 | – | – | PMET inhibition [6]: inactive
COc1ccc2[nH]cc(/C=c3\[nH]c(=O)/c(=C/c4c[nH]c5ccc(OC)cc45)[nH]c3=O)c2c1 [Compound 9b] | 93.3 | – | – | –
CC(C)C[C@@H](C=O)NC(=O)[C@H](CC(C)C)NC(=O)[C@H](CC(C)C)NC(=O)OCc1ccccc1 [MG-132, Z-Leu-Leu-Leu-al] (Cbz-Leu-Leu-Leu-aldehyde) | – | – | – | increase of BCA2 protein compared to CHX treatment (BCA2): more than 10 fold
CC[C@]1(O)C[C@H]2CN(CCc3c([nH]c4ccccc34)[C@@](C(=O)OC)(c3cc4c(cc3OC)N(C=O)[C@H]3[C@@](O)(C(=O)OC)[C@H](OC(C)=O)[C@]5(CC)C=CCN6CC[C@]43[C@@H]65)C2)C1 [Vincrist ine sulfate, reference compound] | 0.2 | – | 10 | IC (TGI) (Renal cancer cell lines): 20 µM; IC (TGI) (Melanoma cell lines): 7.94 µM; IC (TGI) (CNS cancer cell lines): 6.31 µM; IC (TGI) (Colon cancer cell lines): 3.98 µM; IC (TGI) [3]: 20 µM; IC (TGI) (NSCLC cell lines): 15.8 µM; IC (TGI) (Leukemia cell lines): 15.8 µM; IC (TGI) (Breast cancer cell lines): 7.94 µM; IC (TGI) [7]: 6.31 µM
